Results taken from ChEMBL document CHEMBL4270576, “Discovery of a benzenesulfonamide-based dual inhibitor of microsomal prostaglandin E2 synthase-1 and 5-lipoxygenase that favorably modulates lipid mediator biosynthesis in inflammation” (Eur J Med Chem, 2018).
Active and inactive are the calls of the source. No cut-off for these calls is given here.

Tests used:
[1] = test system: Mus musculus; assay: Antiinflammatory activity in CD-1 mouse assessed as reduction in zymosan-induced LTC4 formation in peritoneal cavity at 10 mg/kg, ip preincubated for 30 mins followed by zymosan addition measured after 30 mins by ELISA; format: functional, organism-based
Procedure, shortened: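 CD-1 male mice (6-8 weeks), n=6 per group, given 10 mg/kg i.p. in 2% DMSO/saline vehicle 30 min before i.p. zymosan (500 µL of 2 mg/mL suspension). Peritoneal cavity washed with 3 ml PBS 30 min after zymosan; LTC4 measured in exudate. One-way ANOVA with Bonferroni test.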

[2] = test system: Mus musculus; assay: Antiinflammatory activity in zymosan induced CD-1 mouse model of inflammation assessed as reduction in LTB4 levels in air pouch at 10 mg/kg, ip preincubated for 30 mins followed by zymosan challenge and measured after 4 hrs by ELISA; format: functional, organism-based
Procedure, shortened: (§1)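 Air pouch formed by s.c. injection of 2.5 mL sterile air in CD-1 mice; on day 6, 10 mg/kg i.p. (2% DMSO/saline) given 30 min before 1 ml 1% w/v zymosan into the pouch. After 4 h, exudate collected with 1 ml saline and centrifuged; leukocytes counted in Burker chamber; LTB4 in supernatant by ELISA (ng/mL). n=6 mice per group.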

[3] = molecular target: T1, Prostaglandin E synthase (Homo sapiens, UniProt O14684); assay: Inhibition of mPGES-1 isolated from microsomes of interleukin-1 beta-stimulated human A549 cells using PGH2 as substrate preincubated for 15 mins followed by substrate addition measured after 1 min by RP-HPLC analysis
T1 sequence (O14684 whole entry): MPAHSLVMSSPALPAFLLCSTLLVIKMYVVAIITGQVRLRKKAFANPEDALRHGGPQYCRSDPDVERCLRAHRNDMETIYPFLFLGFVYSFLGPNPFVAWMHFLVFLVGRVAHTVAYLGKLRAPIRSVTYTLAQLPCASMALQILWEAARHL
Procedure, shortened: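 Microsomes from A549 cells treated with IL-1β (1 ng/ml, 72 h), diluted in 0.1 M potassium phosphate pH 7.4 with 2.5 mM glutathione. Pre-incubated 15 min with compound or DMSO, then 20 µM PGH2 (final) for 1 min at 4 °C. IC50 from 4-5 concentrations.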

[4] = test system: Mus musculus; assay: Antiinflammatory activity in zymosan induced CD-1 mouse model of inflammation assessed as reduction in leukocyte recruitment in air pouch at 10 mg/kg, ip preincubated for 30 mins followed by zymosan challenge and measured after 4 hrs by trypan blue staining-based burker's chamber method; format: functional, organism-based; procedure, shortened: as §1

IC50 [3]: 2400 nM
Structure (SMILES): CC(c1cc2ccccc2s1)N(O)C(N)=O (centres undefined) [ZILEUTON]
Activity [1]: Active
Activity [2]: Active
Activity [4]: Active
